What all share (type): functional
For test [1], the system named is Mycobacterium avium subsp. paratuberculosis. In words: Antituberculosis activity against Mycobacterium paratuberculosis ATCC 19698 isolated from bovine assessed as lowest drug level producing inhibition at 10^6 CFU of inoculum by MGIT 960 susceptibility test. In a few lines:
(§1)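 M. paratuberculosis ATCC 19698 at 10^6 CFU per MGIT ParaTB tube in duplicate, drugs at final 1.0–64.0 μg/ml, 37°C in MGIT 960. Inhibition is the lowest concentration whose time to detection exceeds the 1:100 diluted-inoculum solvent control. No detectable growth means the tube never signals positive through 56 days.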

Test [2] has the same test system. In words: Antituberculosis activity against Mycobacterium paratuberculosis ATCC 19698 isolated from bovine assessed as lowest drug level producing inhibition at 10^6 CFU of inoculum by agar counting method. In a few lines: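 ATCC 19698 at 10^6 CFU was exposed to drug (1.0–64.0 μg/ml) in MGIT ParaTB medium at 37°C. Aliquots taken at 3 and 5 days were centrifuged, resuspended in PBS and declumped with glass beads. Serial dilutions were plated in quadruplicate on 7H10/OADC/mycobactin J and counted after 8 weeks. Inhibition is the lowest concentration giving a 2 log10 (99%) CFU reduction.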

Test [3] shares this test system. In words: Antituberculosis activity against Mycobacterium paratuberculosis ATCC 19698 isolated from bovine assessed as minimum drug level resulting in no detectable growth at 10^6 CFU of inoculum after 56 days by MGIT 960 susceptibility test. In a few lines: as §1

The source of these data is ChEMBL document CHEMBL1151475, “Thiopurine drugs azathioprine and 6-mercaptopurine inhibit Mycobacterium paratuberculosis growth in vitro” (2008).

Take `CCn1cc(C(=O)O)c(=O)c2ccc(C)nc21` [NALIDIXIC ACID]: the Activity in test [1], in test [2] and in test [3] was >64 µg/mL in each case.

With `CO[C@H]1/C=C/O[C@@]2(C)Oc3c(C)c(O)c4c(O)c(c(/C=N/N5CCN(C)CC5)c(O)c4c3C2=O)NC(=O)/C(C)=C\C=C\[C@H](C)[C@H](O)[C@@H](C)[C@@H](O)[C@@H](C)[C@H](OC(C)=O)[C@@H]1C` [RIFAMPIN], the figures for the Activity in test [1], in test [2] and in test [3] were 2 µg/mL, 2 µg/mL and >64 µg/mL, respectively.

For `Nc1ccc(S(=O)(=O)Nc2ccccn2)cc1` [SULFAPYRIDINE], the Activity in test [1], in test [2] and in test [3] was >64 µg/mL in each case.

For `O=C(O)c1cc(/N=N/c2ccc(S(=O)(=O)Nc3ccccn3)cc2)ccc1O` [SULFASALAZINE], the Activity in test [1], in test [2] and in test [3] was >64 µg/mL each time.
